Compound activity from PubChem BioAssay.
Shown are actives, neighbours in structure and some others; about 3.5% of the full set was active somewhere.
Cneo AK release: causes C. neoformans cell lysis; adenylate kinase release luminescence, 4 h; normalised: neutral wells 0, clomiphene wells 100; lysis activity, % at 15 µM; hit rate 0.2% among 360,000; AID 651654;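 active = mean lysis activity across replicates of at least 80%, whatever share of replicates individually reach that level; inactive = mean lysis activity below 80%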
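Material: C. neoformans cells; Schedule: 4 h static compound exposure, 37 °C, read 1 h post-reagent; Measured by: adenylate kinase release luminescence; Read-out: signal increase indicating cell lysis; Controls: Clomiphene as positive lysis control.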
FGF22 binding: shifts melting point of recombinant human FGF22; Q9HCT0; recombinant FGF22 thermal shift, SYPRO orange fluorescence; percent of sucrose octasulfate shift, DMSO zero; hit rate 1.5% among 340,000; AID 651658; activity (Tm shift, normalised), % at 9.99 µM;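 active = mean Tm shift, scaled 0 neutral to 100 positive control, at about 1.3% or above, every replicate too, limit read from the data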
HIV Env fusion: HIV envelope-mediated fusion inhibition; AID 651610; HeLa-JRFL Env/CEM21 cell fusion, luciferase; inhibition, % at 12.3 µM; hit rate 1.1% among 360,000;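 active = mean replicate inhibition score of at least 50 and every replicate individually at or above 50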;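 note: 0% = plate neutral controls and 100% = maraviroc near 300 nM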
PGC1a acetyl inh: modulators of PGC1a acetylation; inhibition, % at 15.6 µM; U2OS PGC1a acetylation, AlphaScreen anti-acetyl-lysine; with virally co-expressed GCN5 acetyltransferase; AID 651687; hit rate 0.17% among 350,000;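 active = every replicate shows inhibition of at least 40%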;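 note: 0% = neutral control wells and 100% = positive control wells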
rRNA inh HTS: inhibits bacterial ribosomal RNA function over humanized ribosomes; AID 720706; hit rate 1.6% among 350,000; E. coli WT GFP vs humanized-ribosome RFP mutants, fluorescence, 24 h; stronger effect = lower value; DMSO median 0, no signal -100; GFP signal change (wild-type ribosome), % (concentration not given with the values);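 active = significant combined selectivity score with lowered wild-type GFP, culture density cut under 30%, mutant RFP and density less affected; inactive = any of these conditions unmet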
ERAP1 HTS inh: inhibitors of human ERAP1 aminopeptidase. AID 652197. hit rate 0.15% among 340,000. inhibition, % at 10.7 µM. recombinant ERAP1, Leu-AMC fluorescence, 60 min. Q9NZ08;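 active = mean replicate inhibition of at least 30%, or all replicates individually reaching that 30% level; inactive = mean below 30% and not every replicate reaching it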;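 note: 0% = neutral control wells and 100% = L-leucinethiol positive control wells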
* marks the source's active call; other numbers are inactive results; [ ] = another dose, or the depositor's remark.

O=C(CC1CC1)N[C@@H]1CC[C@@H](CCNS(=O)(=O)c2ccc(F)cc2)O[C@@H]1CO was read as Cneo AK release 4, FGF22 binding 0, HIV Env fusion 21[16.7 µM], PGC1a acetyl inh 4, rRNA inh HTS -3 and ERAP1 HTS inh -5.
CC[C@@]12C(=O)N(c3cccc(Br)c3)C(=O)N1[C@H](c1ccc(OC)cc1)[C@@H]1C(=O)N(C(C)(C)C)C(=O)[C@@H]12 was read as Cneo AK release 2, FGF22 binding 0, HIV Env fusion 96*, PGC1a acetyl inh 7, rRNA inh HTS 10 and ERAP1 HTS inh 2.
`CN(C)CCC(=O)N1C/C(=C/c2ccccc2)C(=O)/C(=C\c2ccccc2)C1` gave FGF22 binding 0, HIV Env fusion 75*, PGC1a acetyl inh 37, rRNA inh HTS -60 and ERAP1 HTS inh 1.
`COC(=O)C1=CN(c2ccc(Oc3ccccc3)cc2)C(N)=C(C#N)C1c1cccc(F)c1` (stereo not given) gave FGF22 binding 0, HIV Env fusion 10, rRNA inh HTS -8 and ERAP1 HTS inh -7.
For Cc1cnc(C(=O)NCc2ccc(Cl)cc2Cl)cn1 the results were FGF22 binding 43*, HIV Env fusion 26, rRNA inh HTS 12 and ERAP1 HTS inh 1.
Screening C[C@@H]1CN([C@@H](C)CO)S(=O)(=O)c2ccc(C#Cc3ccccc3F)cc2O[C@H]1CN(C)C(=O)Cc1cccnc1 returned Cneo AK release 59, FGF22 binding -1, HIV Env fusion 29[16.7 µM], PGC1a acetyl inh 6, rRNA inh HTS -36 and ERAP1 HTS inh 3.
O=C(CSc1nc(CCC2CCCC2)nc2ccccc12)NCc1ccc2c(c1)OCO2 was read as Cneo AK release 115*, FGF22 binding 0, HIV Env fusion 40, PGC1a acetyl inh -2, rRNA inh HTS 3 and ERAP1 HTS inh -5.
For O=C1NC(=S)SC1=Cc1ccc2c(c1)OCO2 the results were Cneo AK release 0, FGF22 binding 0, HIV Env fusion -14, PGC1a acetyl inh -23, rRNA inh HTS -1 and ERAP1 HTS inh 0.
Screening CC(C)NC(=O)N1[C@H](CO)[C@H](c2ccccc2)[C@@H]1CNC(=O)CN(C)C returned Cneo AK release 1, PGC1a acetyl inh -6 and rRNA inh HTS 4.
`c1ccc(CN2CCN(c3nc(-c4ccccn4)nc4ccccc34)CC2)cc1` gave Cneo AK release 0 and PGC1a acetyl inh -12.
For O=C(COC(=O)c1ccccc1C(=O)c1ccc(Cl)cc1)NC(c1ccccc1)c1ccccc1 the results were FGF22 binding 43*, HIV Env fusion 18, rRNA inh HTS 5 and ERAP1 HTS inh 0.
`Cc1ccccc1-c1noc(CNC(=O)c2ccco2)n1` gave Cneo AK release 4, FGF22 binding 0, HIV Env fusion -5, PGC1a acetyl inh -10, rRNA inh HTS -3 and ERAP1 HTS inh 2.
`COc1ccc(C(=O)NCc2oc(-c3ccccc3)cc2C(=O)O)cc1` gave Cneo AK release 0, rRNA inh HTS -24* and ERAP1 HTS inh 3.
For C[C@H](CO)N1C[C@H](C)[C@H](CN(C)S(C)(=O)=O)OCCCC[C@H](C)Oc2ccc(NC(=O)Nc3ccc4c(c3)OCO4)cc2C1=O the results were Cneo AK release 4, FGF22 binding 0, HIV Env fusion 43[16.7 µM], PGC1a acetyl inh 6, rRNA inh HTS -4 and ERAP1 HTS inh -1.
For Cc1cccc(N2C(=O)C(O)=C(C(=O)c3cccs3)C2c2ccccc2)n1 (stereo not given) the results were FGF22 binding 0, HIV Env fusion -5, rRNA inh HTS -32* and ERAP1 HTS inh 7.
Screening O=C(c1ccco1)N(CCCN1CCOCC1)c1nc(-c2ccc(F)cc2)cs1 returned Cneo AK release -1, FGF22 binding 0, HIV Env fusion 36, PGC1a acetyl inh -21, rRNA inh HTS -33* and ERAP1 HTS inh 0.
CC(C)c1ccc(OCC(=O)NCc2ccccc2)cc1 was read as Cneo AK release 0, FGF22 binding 0, HIV Env fusion 1, PGC1a acetyl inh 1 and rRNA inh HTS -22*.
CCC/C=C/c1ccc(CN2C(CC(C)C)C(=O)N(Cc3cn(CC4CCCCC4)nn3)CCS2(=O)=O)cc1 (stereo not given) was read as Cneo AK release -2, FGF22 binding 0, HIV Env fusion 89*, PGC1a acetyl inh -16, rRNA inh HTS -8 and ERAP1 HTS inh 8.
`CCCC1c2ccsc2CCN1C(=S)NC` (stereo not given) gave FGF22 binding 0, HIV Env fusion -2, rRNA inh HTS -36* and ERAP1 HTS inh 2.
